Assay results published in ChEMBL document CHEMBL5104201, “Prodrugs of a 1-Hydroxy-2-oxopiperidin-3-yl Phosphonate Enolase Inhibitor for the Treatment of ENO1-Deleted Cancers” (J Med Chem, 2022).

Assays:
[1] = Cytotoxicity against human LN-319 cells expressing ENO1 assessed as cell growth inhibition incubated for 6 days by cystal violet staining based analysis; assay type: functional; settings: LN-319, 144 h
[2] = tested on: Panel NCI-60 (60 carcinoma cell lines); assay: Cytotoxicity against human NCI-60 cells assessed as reduction in cell viability at 10 uM incubated for […]; assay type: functional
Outline: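 NCI DTP one-dose screen: single 10 μM dose, […], across the 60-line panel (some lines absent when unavailable). Cells kept in RPMI 1640 with 5% FBS and 2 mM L-glutamine, seeded at 5000–40,000 cells/well by doubling time. Percent growth given relative to drug-free untreated control and to cell number at time zero.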

[3] = Metabolic stability of the compound in human serum over 12 hrs by 31P-NMR analysis; assay type: ADME, cell-free
Outline: (§1)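 Prodrug dissolved in DMSO and added to 80% human serum/plasma with 20% D2O, final 2 mM unless stated otherwise. Samples held at 37 °C between timepoints. Read by 31P NMR (CPD, 500 scans), with 1H–31P HSQC where applicable. Peaks integrated and normalised to the phosphate peak at 0 ppm.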

[4] = Prodrug conversion in human plasma assessed as (1-hydroxy-2-oxopiperidin-3-yl) phosphonic acid formation measured after 3 hrs by 31P-NMR analysis; assay type: ADME, cell-free; outline: as §1
[5] = Stability of compound in phosphate buffer at pH 7 incubated for 3 hrs; assay type: physicochemical; settings: pH 7, 3 h
Outline: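 Stability followed by 31P NMR in 5 mM phosphate-buffered D2O at pH 7.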

[6] = Stability of compound in culture media incubated for 72 hrs by 31P-NMR analysis; assay type: physicochemical
Outline: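 Prodrug (final 2 mM unless stated otherwise) in 80% DMEM with 20% D2O, kept at 37 °C between timepoints. Species followed by 31P NMR (CPD, 500 scans).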

[7] = Stability of compound in human serum incubated for 72 hrs by 31P-NMR analysis; assay type: ADME, cell-free; outline: as §1
[8] = Stability of compound in human plasma incubated for 3 hrs by 31P-NMR analysis; assay type: ADME, cell-free; outline: as §1
[9] = Metabolic stability of the compound in human serum measured over 16 hrs by 31P-NMR analysis; assay type: ADME, cell-free; outline: as §1
[10] = Metabolic stability of the compound in human serum measured over 366 hrs by 31P-NMR analysis; assay type: ADME, cell-free; outline: as §1
[11] = Metabolic stability of the compound in human serum measured over 9 hrs by 31P-NMR analysis; assay type: ADME, cell-free; outline: as §1

Compound `O=C1C(P(=O)(O)O)CCCN1O` (configuration not stated) has an IC50 [1] of 3000 µM.

Compound `CNP(=O)(OCOC(=O)C(C)(C)C)C1CCCN(O)C1=O` (configuration not stated) has an IC50 [1] of 5.4 µM.

With `CC(C)(C)C(=O)OCOP(=O)(OCOC(=O)C(C)(C)C)C1CCCN(O)C1=O` (configuration not stated) the Activity [2] was 7.1% and the Stability [3] was “Unstable”.

For `O=C1C(P(=O)(NCc2ccccc2)OCOC(=O)N2CCC(N3CCCCC3)CC2)CCCN1O` (configuration not stated), the IC50 [1] was > 100 µM.

`CC(C)(C)C(=O)OCOP(=O)(NCc1cccc(F)c1)C1CCCN(O)C1=O` (configuration not stated) gave an IC50 [1] of 2.38 µM.

Work on `CC(C)(C)C(=O)OCOP(N)(=O)C1CCCN(O)C1=O` (configuration not stated) yielded an IC50 [1] of 426 µM.

`CN(C)P(=O)(OCOC(=O)C(C)(C)C)C1CCCN(O)C1=O` (configuration not stated) showed an IC50 [1] of 12.9 µM.

In the case of `N#CCOP(=O)(OC#N)C1CCCN(O)C1=O` (configuration not stated), the IC50 [1] is reported as > 100 µM.

With `O=C1C(P(=O)(NCc2ccccc2)Oc2ccc(F)cc2)CCCN1O` (configuration not stated) the IC50 [1] was > 100 µM.

Work on `CCCCCCCCCCCCCCCCOCCCOP(=O)(O)C1CCCN(O)C1=O` (configuration not stated) yielded an Activity [2] of 14%.

For `CC(C)C(=O)ON1CCCC(P2(=O)OCc3ccccc3O2)C1=O` (configuration not stated), the Drug metabolism [4] was “Metabolite_Detected”, the Stability [5] was “Stable” and the Stability [6] was “Stable”. The Stability [7] was “Stable” and the Stability [8] was “Unstable”.

For `CCCCCCCCCCCCNP(=O)(O)C1CCCN(O)C1=O` (configuration not stated), the IC50 [1] was > 100 µM.

In the case of `CC(C)OC(=O)[C@H](C)NP(=O)(Oc1ccccc1)C1CCCN(O)C1=O` (some centres not stated), the Stability [9] is reported as “Stable”, the Stability [10] is reported as “Stable” and the Stability [11] is reported as “Stable”.

Compound `N#CCOP(=O)(NCc1ccccc1)C1CCCN(O)C1=O` (configuration not stated) has an IC50 [1] of 0.775 µM.

For `CC(C)OC(=O)[C@H](C)NP(=O)(N[C@@H](C)C(=O)OC(C)C)C1CCCN(O)C1=O` (some centres not stated), the IC50 [1] was > 100 µM.
